Measurements collected from several papers.
Protocols differ between the studies behind these lines.
Target: Receptor tyrosine-protein kinase erbB-2 (ERBB2, Homo sapiens, UniProt P04626)

| Structure (SMILES) | test | setting | remaining binding [%] |
| --- | --- | --- | --- |
| CNC(=O)Nc1ccc2c(c1)[C@@]1(CC2)OC(=O)N(CC(=O)N(Cc2ccc(F)cc2)[C@@H](C)C(F)(F)F)C1=O | cell-free assay, competition with immobilised ligand | 1 µM | 98 |
| c1cnn2ncc(-c3ccnc(N4CCC45COC5)n3)c2c1 | binding | 1 µM | 86 |
| C[C@@H]1CN(c2ccc3ncc(-c4ccc5[nH]nc(C6CC6)c5c4)n3n2)C[C@H](C)O1 | binding, competition with immobilised ligand | 0.5 µM | 68 |
| O=C(c1ccc(Nc2nccc(-c3cc4ccccc4s3)n2)cc1)N1CCC(N2CCCC2)CC1 | binding, competition with immobilised ligand | 1 µM | 90 |
| C[C@@H](c1cccc(C#N)c1)n1cc(Cl)cc(C(N)=O)c1=N | cell-free assay, competition with immobilised ligand | 1 µM | 96 |
| COc1cnc(Nc2cccc(S(N)(=O)=O)c2)nc1N1CCN(c2ccccc2)CC1 | binding, competition with immobilised ligand | 1 µM | 100 |
| CC(=O)c1c(NS(C)(=O)=O)c2cc(-c3ccc(Cl)cc3)c(-c3ccc(Cl)cc3Cl)nc2n(C)c1=O | cell-free assay, competition with immobilised ligand | 1 µM | 100 |
| C=CC(=O)N1CCC(C(=O)NCC(=O)N2CCN(c3nc(-c4cnc(N)nc4C(F)F)nc(N4CCOCC4)n3)CC2)CC1 | binding, competition with immobilised ligand | 1 µM | 70 |
| COc1cccc(CNC(=O)c2nc3scc(COCc4ccc(C(=O)O)cc4)c3c(=O)[nH]2)c1 | cell-free assay, competition with immobilised ligand | 1 µM | 97.2 |
| CC(C)(C)c1ccc(-c2nc(CBr)nn2-c2cccc(O)c2)cc1 | cell-free assay, competition with immobilised ligand | 10 µM | 84 |
| O=C(Nc1cnc(Oc2ccc(F)cc2)nc1)N1CCc2ncccc2[C@@H]1c1ccc(F)cc1 | cell-free assay, competition with immobilised ligand | 1 µM | 80 |
| Cc1cnn2ncc(-c3ccnc(N(C)C)n3)c2c1 | binding | 1 µM | 94 |
| CCN1CCN(Cc2ccc(C(=O)Nc3ccc(C)c(Oc4ccc5c(c4)CC(=O)N5)c3)cc2C(F)(F)F)CC1 | binding, competition with immobilised ligand | 1 µM | 80 |
| COc1cnc(Nc2cccc(S(N)(=O)=O)c2)nc1N1CCN(c2ccccc2)C(=O)C1 | binding, competition with immobilised ligand | 1 µM | 100 |
| C[C@H]1CCN(c2nccc(-c3cnn4ncccc34)n2)C1 | binding | 1 µM | 94 |
| O=C(c1ccc(Nc2ncc(Cl)c(-c3cc4ccccc4s3)n2)cc1)N1CCC(N2CCCC2)CC1 | binding, competition with immobilised ligand | 1 µM | 100 |
| CN(C)c1ncc(F)c(-c2cnn3ncccc23)n1 | binding | 1 µM | 98 |
| CNCc1ccccc1-c1csc([C@H](C)Nc2nc(C)nc3cc(OC)c(OC)cc23)c1 | cell-free assay, competition with immobilised ligand | 1 µM | 100 |
| O=C(NCCCN1CCOCC1)c1ccc(Nc2nccc(-c3cc4ccccc4s3)n2)cc1 | binding, competition with immobilised ligand | 1 µM | 93 |
| O=C(NCC1CCOCC1)c1n[nH]cc1NC(=O)c1c(F)cccc1F | binding, competition with immobilised ligand | 1 µM | 90 |
| CN(CCCC(F)(F)F)c1nccc(-c2cnn3ncccc23)n1 | binding | 1 µM | 99 |
| O=C(Nc1ccc(Oc2ccc(F)cc2)cc1)N1CCc2ncccc2[C@H]1c1ccc(F)cc1 | cell-free assay, competition with immobilised ligand | 1 µM | 100 |
| N[C@H]1CCN(c2nccc(-c3cnn4ncccc34)n2)C1 | binding | 1 µM | 84 |
| N#Cc1ccccc1CSc1nnc2c(n1)[nH]c1ccccc12 | binding, competition with immobilised ligand | 10 µM | 94 |
